Source: ChEMBL document CHEMBL4028845, “Design, Synthesis, and Properties of a Potent Inhibitor of Pseudomonas aeruginosa Deacetylase LpxC” (J Med Chem, 2017)
In brackets after ≈: the same amount, converted by molar mass. Activity calls are given as the source filed them. No cut-off for these calls is given here.

How the values were obtained:
Pseudomonas aeruginosa [1] = test: Antibacterial activity against hypersusceptible Pseudomonas aeruginosa Z61 after 18 to 24 hrs; type: functional
Procedure, shortened: (§1)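 Broth MIC per CLSI guidelines in cation-adjusted Mueller Hinton broth. Compounds were dissolved and serially diluted in DMSO (carbapenems in water) before addition to plates. Incubation was at 37 °C for 18−24 h. MIC is the lowest concentration preventing visible growth. MIC50/MIC90 are the concentrations inhibiting 50% or 90% of isolates tested.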

[2] = tested on: Stenotrophomonas maltophilia; test: Antibacterial activity against Stenotrophomonas maltophilia NB55011 after 18 to 24 hrs; type: functional; procedure, shortened: as §1
[3] = Protein binding in human plasma; type: ADME, cell-free; settings: read-out: PPB (converted)
Histone deacetylase 9 = Histone deacetylase 9 (Homo sapiens, UniProt Q9UKV0); test: Inhibition of human HDAC9
Chain of Histone deacetylase 9 (Q9UKV0 whole entry): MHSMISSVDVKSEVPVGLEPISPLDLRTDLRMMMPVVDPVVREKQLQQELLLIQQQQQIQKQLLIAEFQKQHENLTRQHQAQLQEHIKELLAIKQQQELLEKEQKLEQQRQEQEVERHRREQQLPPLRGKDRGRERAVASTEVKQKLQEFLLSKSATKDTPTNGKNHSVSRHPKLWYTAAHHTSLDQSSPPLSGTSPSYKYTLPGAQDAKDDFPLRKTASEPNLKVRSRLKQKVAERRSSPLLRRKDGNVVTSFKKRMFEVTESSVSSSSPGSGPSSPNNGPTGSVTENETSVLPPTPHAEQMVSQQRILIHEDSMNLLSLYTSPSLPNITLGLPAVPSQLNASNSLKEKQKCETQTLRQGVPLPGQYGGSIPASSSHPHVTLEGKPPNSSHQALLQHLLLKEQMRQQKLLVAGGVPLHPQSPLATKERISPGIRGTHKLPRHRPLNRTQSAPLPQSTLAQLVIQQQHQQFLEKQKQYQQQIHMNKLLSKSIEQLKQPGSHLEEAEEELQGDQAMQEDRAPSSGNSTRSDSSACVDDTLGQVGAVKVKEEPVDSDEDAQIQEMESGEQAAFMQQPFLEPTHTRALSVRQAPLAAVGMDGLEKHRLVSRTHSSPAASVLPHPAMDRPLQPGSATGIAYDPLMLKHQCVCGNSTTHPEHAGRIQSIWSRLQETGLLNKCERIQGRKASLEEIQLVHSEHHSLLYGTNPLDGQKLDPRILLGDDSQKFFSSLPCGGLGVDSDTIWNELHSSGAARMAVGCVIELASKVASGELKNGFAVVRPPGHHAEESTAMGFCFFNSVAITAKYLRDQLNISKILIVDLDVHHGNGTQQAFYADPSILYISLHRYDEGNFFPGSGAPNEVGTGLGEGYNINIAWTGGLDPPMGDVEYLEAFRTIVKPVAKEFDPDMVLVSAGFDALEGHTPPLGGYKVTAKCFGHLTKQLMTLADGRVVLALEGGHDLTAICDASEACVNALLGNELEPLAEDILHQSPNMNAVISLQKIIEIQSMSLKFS

Pseudomonas aeruginosa [4] = test: Antibacterial activity against Pseudomonas aeruginosa PAO1 K767 after 18 to 24 hrs; type: functional; procedure, shortened: as §1
Klebsiella oxytoca = test: Antibacterial activity against Klebsiella oxytoca NB30007 after 18 to 24 hrs; type: functional; procedure, shortened: as §1
[5] = Cytotoxicity against human K562 cells assessed as reduction in cell viability after 72 hrs by WST1 assay; type: cell-based
Procedure, shortened: (§2)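 Cells were grown and assayed in medium with 10% heat-inactivated FBS and exposed to compound for 72 h. Metabolic activity was read as WST-1 cleavage to formazan at A450, with puromycin as positive control. CC50 (50% reduction in viability) was calculated from dose-response curves.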

Pseudomonas aeruginosa [6] = test: Antibacterial activity against Pseudomonas aeruginosa clinical isolate after 18 to 24 hrs; type: functional
Pseudomonas aeruginosa [7] = test: Antibacterial activity against Pseudomonas aeruginosa clinical isolate infected in iv dosed BalbC mouse neutropenic model assessed as concentration required to show reduction in bacterial burden in lung of 2 log below stasis administered as bid at 2 and 8 hrs post infection measured after 24 hrs
Histone deacetylase 1 = Histone deacetylase 1 (Homo sapiens, UniProt Q13547); test: Inhibition of human HDAC1
Pseudomonas aeruginosa [8] = test: Antibacterial activity against Pseudomonas aeruginosa ATCC 27853 in CD1 mouse thigh infection model assessed as reduction in bacterial burden in thigh at 160 to 320 mg/kg, iv administered at 2 hrs post infection measured after 24 hrs
[9] = Protein binding in rat plasma; type: ADME, cell-free; settings: read-out: PPB (converted)
Escherichia coli [10] = test: Antibacterial activity against Escherichia coli NB27047 after 18 to 24 hrs; type: functional; procedure, shortened: as §1
[11] = molecular target: Polyamine deacetylase HDAC10 (Homo sapiens, UniProt Q969S8); test: Inhibition of human HDAC10
Histone deacetylase 2 = Histone deacetylase 2 (Homo sapiens, UniProt Q92769); test: Inhibition of human HDAC2
Chain of Histone deacetylase 2 (Q92769 whole entry): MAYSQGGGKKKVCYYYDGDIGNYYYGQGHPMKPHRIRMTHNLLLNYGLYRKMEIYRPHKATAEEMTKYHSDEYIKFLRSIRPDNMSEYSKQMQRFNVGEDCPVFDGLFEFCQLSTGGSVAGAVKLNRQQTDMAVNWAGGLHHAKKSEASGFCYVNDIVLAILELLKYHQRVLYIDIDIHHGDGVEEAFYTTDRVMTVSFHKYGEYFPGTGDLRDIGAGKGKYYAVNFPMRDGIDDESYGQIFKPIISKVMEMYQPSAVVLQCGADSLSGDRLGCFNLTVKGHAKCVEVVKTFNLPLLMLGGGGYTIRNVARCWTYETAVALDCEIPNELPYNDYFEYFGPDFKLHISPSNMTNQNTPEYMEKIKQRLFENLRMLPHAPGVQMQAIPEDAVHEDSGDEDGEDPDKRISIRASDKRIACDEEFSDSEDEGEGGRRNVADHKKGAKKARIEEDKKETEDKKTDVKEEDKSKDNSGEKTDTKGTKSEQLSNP

Histone deacetylase 8 = Histone deacetylase 8 (Homo sapiens, UniProt Q9BY41); test: Inhibition of human HDAC8
Histone deacetylase 5 = Histone deacetylase 5 (Homo sapiens, UniProt Q9UQL6); test: Inhibition of human HDAC5
Pseudomonas aeruginosa [12] = test: Antibacterial activity against Pseudomonas aeruginosa NB52001 after 18 to 24 hrs; type: functional; procedure, shortened: as §1
Klebsiella aerogenes = test: Antibacterial activity against Enterobacter aerogenes NB24004 after 18 to 24 hrs; type: functional; procedure, shortened: as §1
Pseudomonas aeruginosa [13] = test: Antibacterial activity against mexAB-oprM deficient Pseudomonas aeruginosa K1119 after 18 to 24 hrs; type: functional; procedure, shortened: as §1
Burkholderia cepacia = test: Antibacterial activity against Burkholderia cepacia NB49016 after 18 to 24 hrs; type: functional; procedure, shortened: as §1
Escherichia coli [14] = test: Antibacterial activity against efflux pump deficient Escherichia coli after 18 to 24 hrs; type: functional
Procedure, shortened: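 MIC per CLSI guidelines. Strains grown in cation-adjusted Mueller Hinton broth. Compounds dissolved in DMSO and serially diluted in DMSO (carbapenems in water) before addition to microtiter plates. Incubation at 37 °C for 18−24 h. MIC is the lowest concentration preventing visible growth.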

[15] = Protein binding in mouse plasma; type: ADME, cell-free; settings: read-out: PPB (converted)
Histone deacetylase 7 = Histone deacetylase 7 (Homo sapiens, UniProt Q8WUI4); test: Inhibition of human HDAC7
Chain of Histone deacetylase 7 (Q8WUI4 whole entry): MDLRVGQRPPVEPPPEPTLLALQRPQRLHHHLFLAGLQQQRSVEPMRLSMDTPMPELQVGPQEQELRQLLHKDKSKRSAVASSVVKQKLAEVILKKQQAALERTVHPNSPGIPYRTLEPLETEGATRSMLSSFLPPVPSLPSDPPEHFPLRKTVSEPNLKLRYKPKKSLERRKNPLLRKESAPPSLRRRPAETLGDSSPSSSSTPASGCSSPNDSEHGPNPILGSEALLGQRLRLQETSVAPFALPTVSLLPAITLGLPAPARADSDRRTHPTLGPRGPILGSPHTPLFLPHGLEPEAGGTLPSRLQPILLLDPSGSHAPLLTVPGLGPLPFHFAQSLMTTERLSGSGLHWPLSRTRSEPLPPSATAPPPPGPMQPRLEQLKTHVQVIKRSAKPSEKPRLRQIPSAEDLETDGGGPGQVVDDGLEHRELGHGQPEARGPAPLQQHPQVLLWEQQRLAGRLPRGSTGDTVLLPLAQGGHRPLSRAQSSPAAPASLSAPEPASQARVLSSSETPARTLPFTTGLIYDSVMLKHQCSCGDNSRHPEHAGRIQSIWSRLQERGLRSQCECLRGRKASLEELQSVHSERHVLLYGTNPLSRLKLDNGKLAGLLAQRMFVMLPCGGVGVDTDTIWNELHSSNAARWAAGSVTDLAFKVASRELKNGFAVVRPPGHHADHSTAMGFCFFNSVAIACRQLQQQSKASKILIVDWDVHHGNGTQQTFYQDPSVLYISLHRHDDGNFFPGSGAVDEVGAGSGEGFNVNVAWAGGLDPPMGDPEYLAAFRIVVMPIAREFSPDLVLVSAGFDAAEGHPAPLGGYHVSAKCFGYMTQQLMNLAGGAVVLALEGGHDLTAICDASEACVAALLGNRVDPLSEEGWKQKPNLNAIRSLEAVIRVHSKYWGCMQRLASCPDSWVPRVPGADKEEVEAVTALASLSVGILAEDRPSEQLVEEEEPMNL

Histone deacetylase 4 = Histone deacetylase 4 (Homo sapiens, UniProt P56524); test: Inhibition of human HDAC4
Chain of Histone deacetylase 4 (P56524 whole entry): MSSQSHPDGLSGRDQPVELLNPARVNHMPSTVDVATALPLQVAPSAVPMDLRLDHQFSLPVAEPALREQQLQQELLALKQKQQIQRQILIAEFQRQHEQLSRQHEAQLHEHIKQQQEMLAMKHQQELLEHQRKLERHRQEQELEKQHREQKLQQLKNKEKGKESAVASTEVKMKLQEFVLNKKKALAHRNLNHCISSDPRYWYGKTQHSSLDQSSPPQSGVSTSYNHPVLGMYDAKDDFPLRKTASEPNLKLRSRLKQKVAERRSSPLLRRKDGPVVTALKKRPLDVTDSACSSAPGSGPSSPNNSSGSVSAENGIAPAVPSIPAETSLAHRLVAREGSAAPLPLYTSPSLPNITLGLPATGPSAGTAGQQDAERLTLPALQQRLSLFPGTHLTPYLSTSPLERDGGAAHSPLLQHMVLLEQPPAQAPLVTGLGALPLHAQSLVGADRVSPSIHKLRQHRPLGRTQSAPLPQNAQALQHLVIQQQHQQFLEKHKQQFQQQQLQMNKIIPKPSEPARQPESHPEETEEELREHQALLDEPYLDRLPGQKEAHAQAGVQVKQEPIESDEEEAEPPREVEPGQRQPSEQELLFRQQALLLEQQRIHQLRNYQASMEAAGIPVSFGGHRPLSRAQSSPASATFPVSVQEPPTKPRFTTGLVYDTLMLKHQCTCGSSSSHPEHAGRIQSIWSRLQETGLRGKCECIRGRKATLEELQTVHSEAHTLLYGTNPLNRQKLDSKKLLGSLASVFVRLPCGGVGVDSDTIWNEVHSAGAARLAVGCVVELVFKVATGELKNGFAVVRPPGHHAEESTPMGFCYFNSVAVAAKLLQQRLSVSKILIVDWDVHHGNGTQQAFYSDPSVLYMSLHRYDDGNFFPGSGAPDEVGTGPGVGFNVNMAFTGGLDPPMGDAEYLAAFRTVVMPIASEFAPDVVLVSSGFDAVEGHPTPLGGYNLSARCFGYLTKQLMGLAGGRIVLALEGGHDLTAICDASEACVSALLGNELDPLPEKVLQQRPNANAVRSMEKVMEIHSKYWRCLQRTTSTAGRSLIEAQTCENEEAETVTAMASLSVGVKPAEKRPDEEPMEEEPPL

Histone deacetylase 3 = Histone deacetylase 3 (Homo sapiens, UniProt O15379); test: Inhibition of human HDAC3
Proteus mirabilis = test: Antibacterial activity against Proteus mirabilis NB32022 after 18 to 24 hrs; type: functional; procedure, shortened: as §1
Pseudomonas aeruginosa [16] = test: Antibacterial activity against Pseudomonas aeruginosa clinical isolate infected in iv dosed BalbC mouse neutropenic model assessed as concentration required to show bacterial stasis in lung administered as bid at 2 and 8 hrs post infection measured after 24 hrs
[17] = molecular target: Protein deacetylase HDAC6 (Homo sapiens, UniProt Q9UBN7); test: Inhibition of human HDAC6
Chain of Protein deacetylase HDAC6 (Q9UBN7 whole entry): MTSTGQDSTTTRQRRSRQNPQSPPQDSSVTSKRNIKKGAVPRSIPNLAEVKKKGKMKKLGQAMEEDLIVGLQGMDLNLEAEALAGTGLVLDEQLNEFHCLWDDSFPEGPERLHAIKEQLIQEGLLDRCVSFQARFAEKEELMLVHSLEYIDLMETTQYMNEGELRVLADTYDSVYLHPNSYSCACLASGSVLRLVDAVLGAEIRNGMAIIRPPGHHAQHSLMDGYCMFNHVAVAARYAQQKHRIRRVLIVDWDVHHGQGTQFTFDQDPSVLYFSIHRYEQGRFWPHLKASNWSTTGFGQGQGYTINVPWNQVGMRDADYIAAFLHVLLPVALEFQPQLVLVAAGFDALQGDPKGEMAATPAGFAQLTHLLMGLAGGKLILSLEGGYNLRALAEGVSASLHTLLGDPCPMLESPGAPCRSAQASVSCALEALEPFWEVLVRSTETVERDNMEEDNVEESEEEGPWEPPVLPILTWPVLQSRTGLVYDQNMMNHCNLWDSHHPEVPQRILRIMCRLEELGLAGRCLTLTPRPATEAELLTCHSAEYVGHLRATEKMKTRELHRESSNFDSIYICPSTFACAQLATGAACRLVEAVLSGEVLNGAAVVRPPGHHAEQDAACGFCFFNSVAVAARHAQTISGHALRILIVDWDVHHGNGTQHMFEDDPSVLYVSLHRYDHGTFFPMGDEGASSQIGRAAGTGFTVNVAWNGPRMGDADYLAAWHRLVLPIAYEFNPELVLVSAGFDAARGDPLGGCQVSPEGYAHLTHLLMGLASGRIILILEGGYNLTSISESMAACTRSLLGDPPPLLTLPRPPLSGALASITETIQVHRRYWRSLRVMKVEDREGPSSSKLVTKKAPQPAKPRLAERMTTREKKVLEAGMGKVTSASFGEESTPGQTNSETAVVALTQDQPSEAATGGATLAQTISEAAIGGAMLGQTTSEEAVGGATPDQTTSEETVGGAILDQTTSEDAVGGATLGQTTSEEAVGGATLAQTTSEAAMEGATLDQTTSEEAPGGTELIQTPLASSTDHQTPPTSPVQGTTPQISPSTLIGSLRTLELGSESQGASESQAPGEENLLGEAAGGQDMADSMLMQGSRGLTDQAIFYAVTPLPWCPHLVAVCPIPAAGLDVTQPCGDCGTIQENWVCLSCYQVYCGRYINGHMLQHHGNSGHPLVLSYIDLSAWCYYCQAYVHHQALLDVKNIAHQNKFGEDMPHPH

Alcaligenes = test: Antibacterial activity against Alcaligenes xylosus NB56002 after 18 to 24 hrs; type: functional; procedure, shortened: as §1
Pseudomonas aeruginosa [18] = test: Antibacterial activity against Pseudomonas aeruginosa NB52096 after 18 to 24 hrs; type: functional; procedure, shortened: as §1
Histone deacetylase 11 = Histone deacetylase 11 (Homo sapiens, UniProt Q96DB2); test: Inhibition of human HDAC11
Chain of Histone deacetylase 11 (Q96DB2 whole entry): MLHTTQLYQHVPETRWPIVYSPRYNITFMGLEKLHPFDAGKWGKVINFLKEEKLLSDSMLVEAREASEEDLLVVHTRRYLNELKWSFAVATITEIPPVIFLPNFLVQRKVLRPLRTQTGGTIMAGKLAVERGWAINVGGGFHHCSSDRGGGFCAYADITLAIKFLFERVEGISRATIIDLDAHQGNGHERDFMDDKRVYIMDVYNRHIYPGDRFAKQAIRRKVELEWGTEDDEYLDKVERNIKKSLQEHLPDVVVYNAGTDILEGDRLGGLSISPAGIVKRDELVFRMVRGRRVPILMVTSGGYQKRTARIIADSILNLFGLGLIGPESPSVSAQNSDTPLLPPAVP

[19] = Solubility of the compound at pH 6.8 by high throughput screening assay; type: physicochemical; settings: buffer, read-out: solubility
Acinetobacter baumannii = test: Antibacterial activity against Acinetobacter baumannii NB48015 after 18 to 24 hrs; type: functional; procedure, shortened: as §1
Klebsiella pneumoniae = test: Antibacterial activity against Klebsiella pneumoniae NB29018 after 18 to 24 hrs; type: functional; procedure, shortened: as §1
[20] = Cytotoxicity against human HepG2 cells assessed as reduction in cell viability after 72 hrs by WST1 assay; type: cell-based; procedure, shortened: as §2
[21] = molecular target: T1, UDP-3-O-acyl-N-acetylglucosamine deacetylase (Pseudomonas aeruginosa (strain ATCC 15692 / PAO1 / 1C / PRS 101 / LMG12228), UniProt P47205); test: Inhibition of Pseudomonas aeruginosa LpxC using UDP-3-O-(R-hydroxydecanoyl)-N-acetylglucosamine as substrate preincubated for 30 mins followed by substrate addition measured after 20 mins by LC-MS/MS analysis
T1 sequence (P47205 whole entry): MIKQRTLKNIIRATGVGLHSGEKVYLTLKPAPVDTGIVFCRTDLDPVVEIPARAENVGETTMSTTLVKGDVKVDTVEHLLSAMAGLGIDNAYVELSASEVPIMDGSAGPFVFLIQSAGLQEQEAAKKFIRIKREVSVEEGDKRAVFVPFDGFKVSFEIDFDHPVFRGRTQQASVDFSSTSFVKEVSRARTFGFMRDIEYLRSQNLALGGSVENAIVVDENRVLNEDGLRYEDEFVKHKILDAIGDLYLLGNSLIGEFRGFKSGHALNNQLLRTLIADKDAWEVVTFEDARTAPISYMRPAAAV

## CC#CCOc1ccc(C(=O)N[C@H](C(=O)NO)C(C)(C)N)cc1
Pseudomonas aeruginosa [1]
  MIC: 0.25 µg/mL (≈ 0.783 µM)
[2]
  MIC: 32 µg/mL (≈ 100 µM)
[3]
  fraction unbound: 0.193
Histone deacetylase 9
  IC50: > 30 µM
Pseudomonas aeruginosa [4]
  MIC: 0.5 µg/mL (≈ 1.57 µM)
Klebsiella oxytoca
  MIC: 16 µg/mL (≈ 50.1 µM)
[5]
  CC50 at 72 h: > 295 µM
Pseudomonas aeruginosa [6]
  MIC50: 1 µg/mL (≈ 3.13 µM)
  MIC90: 2 µg/mL (≈ 6.26 µM)
Pseudomonas aeruginosa [7]
  Activity: 20 mg/kg/day
Histone deacetylase 1
  IC50: > 30 µM
Pseudomonas aeruginosa [8]
  Activity: Active
[9]
  fraction unbound: 0.779
Escherichia coli [10]
  MIC: 64 µg/mL (≈ 200 µM)
[11]
  IC50: > 30 µM
Histone deacetylase 2
  IC50: > 30 µM
Histone deacetylase 8
  IC50: > 30 µM
Histone deacetylase 5
  IC50: > 30 µM
Pseudomonas aeruginosa [12]
  MIC: 1 µg/mL (≈ 3.13 µM)
Klebsiella aerogenes
  MIC: > 128 µg/mL
Pseudomonas aeruginosa [13]
  MIC: 0.06 µg/mL (≈ 0.188 µM)
Burkholderia cepacia
  MIC: 32 µg/mL (≈ 100 µM)
Escherichia coli [14]
  MIC: 1 to 2 µg/mL (≈ 3.13 to 6.26 µM)
[15]
  fraction unbound: 0.772
Histone deacetylase 7
  IC50: > 30 µM
Histone deacetylase 4
  IC50: > 30 µM
Histone deacetylase 3
  IC50: > 30 µM
Proteus mirabilis
  MIC: 64 µg/mL (≈ 200 µM)
Pseudomonas aeruginosa [16]
  Activity: 7.1 mg/kg/day
[17]
  IC50: > 30 µM
Alcaligenes
  MIC: 16 µg/mL (≈ 50.1 µM)
Pseudomonas aeruginosa [18]
  MIC: 2 µg/mL (≈ 6.26 µM)
Histone deacetylase 11
  IC50: > 30 µM
[19]
  solubility: > 327 µg/mL
Acinetobacter baumannii
  MIC: > 128 µg/mL
Klebsiella pneumoniae
  MIC: 16 µg/mL (≈ 50.1 µM)
[20]
  CC50 at 72 h: > 295 µM

## CC#CCOc1ccc(C(=O)N[C@H](C(=O)NO)[C@@H](N)C(F)(F)F)cc1
Pseudomonas aeruginosa [1]
  MIC: 1 µg/mL (≈ 2.78 µM)
Pseudomonas aeruginosa [4]
  MIC: 16 µg/mL (≈ 44.5 µM)
Pseudomonas aeruginosa [13]
  MIC: 0.25 µg/mL (≈ 0.696 µM)
[21]
  IC50: 0.039 µM

## CCc1ccc(-c2ccc(C(=O)N[C@H](C(=O)NO)[C@@H](C)N)cc2)cc1
Pseudomonas aeruginosa [1]
  MIC: 0.25 µg/mL (≈ 0.732 µM)
Pseudomonas aeruginosa [4]
  MIC: 2 µg/mL (≈ 5.86 µM)
[5]
  CC50 at 72 h: 7.37 µM
Pseudomonas aeruginosa [13]
  MIC: 0.06 µg/mL (≈ 0.176 µM)
[21]
  IC50: 0.00146 µM
[19]
  solubility: 4 µg/mL (≈ 11.7 µM)
[20]
  CC50 at 72 h: 12.8 µM

## C[C@@H](N)[C@H](NC(=O)[C@H]1CC[C@H](C(C)(C)C)CC1)C(=O)NO
Pseudomonas aeruginosa [1]
  MIC: 32 µg/mL (≈ 107 µM)
Pseudomonas aeruginosa [4]
  MIC: 128 µg/mL (≈ 428 µM)
Pseudomonas aeruginosa [13]
  MIC: 16 µg/mL (≈ 53.4 µM)
[21]
  IC50: 0.117 µM

## CC#CCOc1ccc(C(=O)N[C@H](C(=O)NO)[C@H](N)C2CC2)cc1
Pseudomonas aeruginosa [1]
  MIC: 4 µg/mL (≈ 12.1 µM)
Pseudomonas aeruginosa [4]
  MIC: 32 µg/mL (≈ 96.6 µM)
Pseudomonas aeruginosa [13]
  MIC: 2 µg/mL (≈ 6.04 µM)
[21]
  IC50: 0.362 µM

## C[C@@H](N)[C@H](NC(=O)COc1ccc(N2CCCC2=O)cc1)C(=O)NO
Pseudomonas aeruginosa [1]
  MIC: > 128 µg/mL
Pseudomonas aeruginosa [4]
  MIC: > 128 µg/mL
Pseudomonas aeruginosa [13]
  MIC: > 128 µg/mL
[21]
  IC50: 0.342 µM

## CCN1CCN(C(=O)N[C@@H](C(=O)N[C@@H]2C(=O)N3[C@@H]2SC(C)(C)[C@@H]3C(=O)O)c2ccccc2)C(=O)C1=O [PIPERACILLIN]
Pseudomonas aeruginosa [6]
  MIC50: 32 µg/mL (≈ 61.8 µM)
  MIC90: > 128 µg/mL

## CC#CCOc1ccc(C(=O)N[C@H](C(=O)NO)[C@H](N)C(C)C)cc1
Pseudomonas aeruginosa [1]
  MIC: 32 µg/mL (≈ 96 µM)
Pseudomonas aeruginosa [4]
  MIC: > 128 µg/mL
Pseudomonas aeruginosa [13]
  MIC: 16 µg/mL (≈ 48 µM)
[21]
  IC50: 0.9 µM

## CCCCc1ccc(C(=O)N[C@H](C(=O)NO)[C@@H](C)N)cc1
Pseudomonas aeruginosa [1]
  MIC: 1 µg/mL (≈ 3.41 µM)
Pseudomonas aeruginosa [4]
  MIC: 8 µg/mL (≈ 27.3 µM)
[5]
  CC50 at 72 h: 42.3 µM
Pseudomonas aeruginosa [13]
  MIC: 0.5 µg/mL (≈ 1.7 µM)
[21]
  IC50: 0.0375 µM
[19]
  solubility: > 293 µg/mL
[20]
  CC50 at 72 h: 125 µM

## NCC[C@H](O)C(=O)N[C@@H]1C[C@H](N)[C@@H](O[C@H]2O[C@H](CN)[C@@H](O)[C@H](O)[C@H]2O)[C@H](O)[C@H]1O[C@H]1O[C@H](CO)[C@@H](O)[C@H](N)[C@H]1O [AMIKACIN]
Pseudomonas aeruginosa [6]
  MIC50: 16 µg/mL (≈ 27.3 µM)
  MIC90: > 128 µg/mL

## CCc1ccc(-c2ccc(C(=O)N[C@H](C(=O)NO)[C@@H](C)NCC(=O)N3CCNC(=O)C3)cc2)cc1
Pseudomonas aeruginosa [1]
  MIC: 1 µg/mL (≈ 2.08 µM)
Pseudomonas aeruginosa [4]
  MIC: 16 µg/mL (≈ 33.2 µM)
Pseudomonas aeruginosa [13]
  MIC: 0.125 µg/mL (≈ 0.26 µM)

## CC[C@H]1OC(=O)[C@H](C)[C@@H](O[C@H]2C[C@@](C)(OC)[C@@H](O)[C@H](C)O2)[C@H](C)[C@@H](O[C@@H]2O[C@H](C)C[C@H](N(C)C)[C@H]2O)[C@](C)(O)C[C@@H](C)CN(C)[C@H](C)[C@@H](O)[C@]1(C)O [AZITHROMYCIN]
Pseudomonas aeruginosa [6]
  MIC50: 16 µg/mL (≈ 21.4 µM)
  MIC90: > 128 µg/mL

## CC#CCOc1ccc(C(=O)N[C@@H](C(=O)NO)C(C)(C)N)cc1
Pseudomonas aeruginosa [1]
  MIC: 4 µg/mL (≈ 12.5 µM)
Pseudomonas aeruginosa [4]
  MIC: 16 µg/mL (≈ 50.1 µM)
Pseudomonas aeruginosa [13]
  MIC: 2 µg/mL (≈ 6.26 µM)

## C[C@@H](N)[C@H](NC(=O)c1ccc(C#Cc2ccccc2)cc1)C(=O)NO
Pseudomonas aeruginosa [1]
  MIC: 0.25 µg/mL (≈ 0.741 µM)
[3]
  fraction unbound: 0.081
Pseudomonas aeruginosa [4]
  MIC: 1 µg/mL (≈ 2.96 µM)
[5]
  CC50 at 72 h: 29.5 µM
[9]
  fraction unbound: 0.072
Pseudomonas aeruginosa [13]
  MIC: 0.25 µg/mL (≈ 0.741 µM)
[21]
  IC50: 0.00356 µM
[15]
  fraction unbound: 0.086
